Experimental data: ChEMBL document CHEMBL1125666, “In vitro evaluation of phosphocholine and quaternary ammonium containing lipids as novel anti-HIV agents” (J Med Chem, 1991)
pIC50: −log10 of the molar value.

Key:
[1] = system: CEM-SS cells (Homo sapiens); experiment: In vitro inhibition of CEM-SS cell growth by 50 %
[2] = system: Human immunodeficiency virus 1; experiment: Differential selectivity measured as the ratio of CEM-SS cell growth IC50 vs HIV plaque formation IC50.; type: functional
In short: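 Selectivity index taken as CEM-SS growth IC50 (48 h suspension culture, [3H]thymidine uptake) divided by HIV-1 syncytial plaque IC50 (day-5 plaque count in CEM-SS monolayers, 60–90 PFU). Both IC50s come from twofold dilutions over 0.03–20.0 μM.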

[3] = system: Human immunodeficiency virus 1; experiment: In vitro inhibition of HIV-1 plaque formation; type: functional, organism-based
In short: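 HIV-1 syncytial plaque assay. CEM-SS cells in log phase, washed in PBS, 50 000 per well in serum-free RPMI-1640 on poly-L-lysine-coated wells, 30 min at 37 °C, 5% CO2. Inoculated with HIV-1 (60–90 PFU). After 60 min, overlay with or without compound at serial twofold dilutions, 0.03–20.0 μM. Second overlay on day 3. Plaques counted on day 5 to give IC50. Mean ± SD, n ≥ 3, or a single experiment.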

| pIC50 [3] | Compound | pIC50 [1] | Ratio [2] |
| --- | --- | --- | --- |
| 6.31 | CCCCCCCCCCCCCCCCSCC(C[N+](C)(C)CC(O)CO)OC.[Br-] (stereo not drawn) | 5.70 | 4.1 |
| < 5.30 | CCCCCCCCCCCCCCCCOCC(COP(=O)(O)OCCNC(C)(C)C)OCC (stereo not drawn) | 5.00 |  |
| < 5.30 | CCCCCCCCCCCCCCCCOCC(COP(=O)(O)OCCNC(C)C)OCC (stereo not drawn) | 5.15 |  |
| 6.34 | CCCCCCCCCCCCCCCC(=O)NCC(COP(=O)([O-])OCC[N+](C)(C)C)OCC (stereo not drawn) | 4.72 | 41.3 |
| 5.33 | CCCCCCCCCCCCCCCCOCC(COP(=O)([O-])OCC[n+]1ccccc1)OCC (stereo not drawn) | 5.09 | 1.7 |
| 6.28 | CCCCCCCCCCCCCCCCOCC(C[N+](C)(C)C)OC.[Br-] (stereo not drawn) | 5.96 | 2.1 |
| 6.15 | CCCCCCCCCCCCCCCCSCC(COP(=O)([O-])OCC[N+](C)(C)C)OCC (stereo not drawn) | 5.39 | 5.9 |
| 6.42 | CCCCCCCCCCCCCCCCOCC[N+](C)(C)CCO.[I-] | 5.22 | 15.6 |
| 6.41 | CCCCCCCCCCCCCCCCSCC(C[N+](C)(C)C)OC.[Br-] (stereo not drawn) | 5.28 | 13.4 |
| < 5.30 | CCCCCCCCCCCCCCCCOCC(CO)OCC (stereo not drawn) | < 4.70 |  |
| 6.20 | CCCCCCCCCCCCCCCCSCC(C[N+](C)(C)CCO)OCC.[Br-] (stereo not drawn) | 5.29 | 8.1 |
| 6.52 | CCCCCCCCCCCCCCCCOCC(C[N+]1(CO)CCCCC1)OCC.[I-] (stereo not drawn) | 5.62 | 8 |
| 6.52 | CCCCCCCCCCCCCCCCCC(=O)NCC(COP(=O)([O-])OCC[N+](C)(C)C)OC (stereo not drawn) | 4.85 | 47.3 |
| 6.80 | CCCCCCCCCCCCCCCCCC(=O)NCC(COP(=O)([O-])OCC[N+](C)(C)C)OCC (stereo not drawn) | 4.87 | 84.4 |

The remaining lines, values behind:

| Compound | pIC50 [3] | pIC50 [1] | Ratio [2] |
| --- | --- | --- | --- |
| CCCCCCCCCCCCCCCCOCC(CP(=O)([O-])OCC[n+]1ccccc1)OC (stereo not drawn) | 5.66 | 5.11 | 3.5 |
| CCCCCCCCCCCCCCCCCCOCC[N+](C)(C)CC(O)CO.[I-] (stereo not drawn) | 6.70 | 5.54 | 14.5 |
| CCCCCCCCCCCCCCCCSCCOP(=O)([O-])OCC[N+](C)(C)C | 6.55 | 5.12 | 27.1 |
| CCCCCCCCCCCCCCCCOCC(C[n+]1ccccc1)OCC.[Br-] (stereo not drawn) | 6.68 | 5.96 | 5.2 |
| CCCCCCCCCCCCCCCCSCC(C[N+](C)(C)CCO)OC.[Br-] (stereo not drawn) | 6.43 | 5.68 | 5.7 |
| CCCCCCCCCCCCCCCCCC(=O)NCCOP(=O)([O-])OCC[N+](C)(C)C | 6.55 | 4.71 | 68.7 |
| CCCCCCCCCCCCCCCC(=O)NCC(COP(=O)([O-])OCC[N+](C)(C)C)OC (stereo not drawn) | 6.03 | 4.61 | 26.6 |
| CCCCCCCCCCCCCCCCOCC(CN(C)CCO)OC (stereo not drawn) | 5.68 | 5.49 | 1.5 |
| CCCCCCCCCCCCCCCCCCSCC(C[N+](C)(C)CCCO)OC.[I-] (stereo not drawn) | 6.39 | 5.40 | 9.8 |
| CCCCCCCCCCCCCCCCCCOCC(COP(=O)([O-])OCC[N+](C)(C)C)OCC (stereo not drawn) | 6.57 | 5.52 | 11.1 |
| CCCCCCCCCCCCCCCCCCNC(=O)NCC(COP(=O)([O-])OCC[N+](C)(C)C)OCC (stereo not drawn) | 6.24 | 5.11 | 13.5 |
| CCCCCCCCCCCCCCCCCCS(=O)(=O)CC(COP(=O)([O-])OCC[N+](C)(C)C)OCC (stereo not drawn) | 5.92 | 5.05 | 7.5 |
| CCCCCCCCCCCCCCCCOCC[N+](C)(C)CCCO.[I-] | 6.62 | 5.82 | 6.1 |
| CCCCCCCCCCCCCCCCCCCC(=O)NCC(COP(=O)([O-])OCC[N+](C)(C)C)OCC (stereo not drawn) | 6.80 | 5.33 | 29.4 |
| CCCCCCCCCCCCCCCCCCSCC(COP(=O)([O-])OCC[N+](C)(C)C)OC (stereo not drawn) | 6.31 | 5.42 | 7.8 |
| CCCCCCCCCCCCCCCCCCOCC(COP(=O)([O-])OCC[N+](C)(C)C)OC (stereo not drawn) [EDELFOSINE] | 6.04 | 5.40 | 4.3 |
| Cc1cn([C@H]2C[C@H](N=[N+]=[N-])[C@@H](CO)O2)c(=O)[nH]c1=O [ZIDOVUDINE] |  | 5.25 |  |
